Data taken from paper PMC2861555 (International journal of radiation biology, 2009).
Like-named read-outs stand apart in the source and are kept apart here. Marks after values point to notes of the source that are not given here.

How the values were obtained:
[1] = format: in vivo, rat; settings: for Bile/Urine (%): bile share of U excretion / Bile/Urine (%): urine share of U excretion / % Administered Dose Excreted: 24 h; for % Administered Dose Excreted: bile + urine; for Renal Conc.: kidneys removed 24 h post-metal; for Kidney U Conc. / Liver U Conc. / Lung U Conc. / Spleen U Conc. / Bone (femur) U Conc.: tissue 24 h post-metal; for Bone (femur) U Conc.: bone + bone marrow
[2] = test system: rats; settings: ref Bergeron et al., 2008; cited from earlier work
[3] = Multiple dose chelator administration in non-bile duct-cannulated; format: in vivo, rat; settings: for % Administered Dose Excreted / Total U Excretion: urine + feces
Procedure, shortened: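 Intact rats got uranyl acetate 1 mg U kg−1 s.c. (left flank), then test compound or DTPA 300 µmol kg−1 s.c. (right flank) immediately and at 24-h intervals (4 doses). Rats were caged singly with chow and water ad libitum. Urine and feces were collected every 24 h. Kidneys and other tissues were taken 24 h after the last dose. Uranium was measured by ICP-MS in triplicate; data are mean ± SEM.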

[4] = single dose 150 µmol kg^−1 SC, 24 h post-metal
[5] = single dose 300 µmol kg^−1 PO, 24 h post-metal
[6] = 24 h after last of 4 daily s.c. doses of 300 µmol kg^−1
[7] = Day 1, 300 µmol kg^−1 s.c. daily x 4
[8] = Day 2, 300 µmol kg^−1 s.c. daily x 4
[9] = Day 3, 300 µmol kg^−1 s.c. daily x 4
[10] = Day 4, 300 µmol kg^−1 s.c. daily x 4

COCCOCCOCCOc1cccc(C2=N[C@@](C)(C(=O)O)CS2)c1O [compound 10, (S)-4,5-dihydro-2-[2-hydroxy-3-(3,6,9-trioxadecyloxy)phenyl]-4-methyl-4-thiazolecarboxylic acid]
Bile/Urine (%): bile share of U excretion ([1]; single dose 150 µmol kg^−1 SC): 55%
Bile/Urine (%): urine share of U excretion ([1]; single dose 150 µmol kg^−1 SC): 45%
Reduction (%) of renal uranium vs control [1, 4]: 61%
% Administered Dose Excreted ([1]; single dose 150 µmol kg^−1 SC): 31.6%
Renal Conc. ([1]; single dose 150 µmol kg^−1 SC): 33 ± 8 ^b µg g^−1
Kidney U Conc. ([1]; single dose 150 µmol kg^−1 SC): 33 ± 8 ^b µg g^−1
Liver U Conc. ([1]; single dose 150 µmol kg^−1 SC): 1.2 ± 0.6 ^c µg g^−1
Lung U Conc. ([1]; single dose 150 µmol kg^−1 SC): 0.09 ± 0.02 ^b µg g^−1
Spleen U Conc. ([1]; single dose 150 µmol kg^−1 SC): 0.21 ± 0.01 ^c µg g^−1
Bone (femur) U Conc. ([1]; single dose 150 µmol kg^−1 SC): 3.4 ± 0.1 µg/g
Reduction (%) of renal uranium vs control [1, 5]: 62%
% Administered Dose Excreted ([1]; single dose 300 µmol kg^−1 PO): 25.7%
Renal Conc. ([1]; single dose 300 µmol kg^−1 PO): 32 ± 20 ^b µg g^−1
Kidney U Conc. ([1]; single dose 300 µmol kg^−1 PO): 32 ± 20 ^b µg g^−1
Liver U Conc. ([1]; single dose 300 µmol kg^−1 PO): 0.7 ± 0.4 ^c µg g^−1
Lung U Conc. ([1]; single dose 300 µmol kg^−1 PO): 0.13 ± 0.04 µg/g
Spleen U Conc. ([1]; single dose 300 µmol kg^−1 PO): 0.16 ± 0.05 µg/g
Bone (femur) U Conc. ([1]; single dose 300 µmol kg^−1 PO): 3.1 ± 1.1 µg/g
Bile/Urine (%): bile share of U excretion ([1]; single dose 300 µmol kg^−1 SC): 79%
Bile/Urine (%): urine share of U excretion ([1]; single dose 300 µmol kg^−1 SC): 21%
Reduction (%) of renal uranium vs control ([1]; single dose 300 µmol kg^−1 SC, 24 h post-metal): 85%
% Administered Dose Excreted ([1]; single dose 300 µmol kg^−1 SC): 31.4%
Renal Conc. ([1]; single dose 300 µmol kg^−1 SC): 13 ± 6 ^b µg g^−1
Kidney U Conc. ([1]; single dose 300 µmol kg^−1 SC): 13 ± 6 ^b µg g^−1
Liver U Conc. ([1]; single dose 300 µmol kg^−1 SC): 0.8 ± 0.2 ^c µg g^−1
Lung U Conc. ([1]; single dose 300 µmol kg^−1 SC): 0.08 ± 0.02 ^b µg g^−1
Spleen U Conc. ([1]; single dose 300 µmol kg^−1 SC): 0.18 ± 0.03 µg/g
Bone (femur) U Conc. ([1]; single dose 300 µmol kg^−1 SC): 2.3 ± 0.6 ^b µg g^−1
reduction of bone actinide content vs control ([1]; single dose 300 µmol kg^−1 s.c., femur, 24 h post-metal): 36%
nephrotoxicity [2]: did not present with any nephrotoxicity

O=C(O)CN(CCN(CC(=O)O)CC(=O)O)CCN(CC(=O)O)CC(=O)O [DTPA, Diethylenetriaminepentaacetic acid, reference compound]
renal share of actinide excretion ([1]; route of actinide excretion, dose and route of chelator not stated at this place): 100%
Bile/Urine (%): bile share of U excretion ([1]; single dose 150 µmol kg^−1 SC): 2%
Bile/Urine (%): urine share of U excretion ([1]; single dose 150 µmol kg^−1 SC): 98%
Reduction (%) of renal uranium vs control [1, 4]: 44%
% Administered Dose Excreted ([1]; single dose 150 µmol kg^−1 SC): 27.6%
Renal Conc. ([1]; single dose 150 µmol kg^−1 SC): 47 ± 9 ^b µg g^−1
Kidney U Conc. ([1]; single dose 150 µmol kg^−1 SC): 47 ± 9 ^b µg g^−1
Liver U Conc. ([1]; single dose 150 µmol kg^−1 SC): 0.1 ± 0.0 ^b µg g^−1
Lung U Conc. ([1]; single dose 150 µmol kg^−1 SC): 0.07 ± 0.01 ^b µg g^−1
Spleen U Conc. ([1]; single dose 150 µmol kg^−1 SC): 0.15 ± 0.05 ^b µg g^−1
Bone (femur) U Conc. ([1]; single dose 150 µmol kg^−1 SC): 3.1 ± 1.1 µg/g
Bile/Urine (%): bile share of U excretion ([1]; single dose 300 µmol kg^−1 PO): 0%
Bile/Urine (%): urine share of U excretion ([1]; single dose 300 µmol kg^−1 PO): 100%
Reduction (%) of renal uranium vs control [1, 5]: 36%
% Administered Dose Excreted ([1]; single dose 300 µmol kg^−1 PO): 21.2%
Renal Conc. ([1]; single dose 300 µmol kg^−1 PO): 54 ± 11 ^b µg g^−1
Kidney U Conc. ([1]; single dose 300 µmol kg^−1 PO): 54 ± 11 ^b µg g^−1
Liver U Conc. ([1]; single dose 300 µmol kg^−1 PO): 0.2 ± 0.0 µg/g
Lung U Conc. ([1]; single dose 300 µmol kg^−1 PO): 0.10 ± 0.02 ^b µg g^−1
Spleen U Conc. ([1]; single dose 300 µmol kg^−1 PO): 0.13 ± 0.03 ^b µg g^−1
Bone (femur) U Conc. ([1]; single dose 300 µmol kg^−1 PO): 4.3 ± 1.3 µg/g
Reduction (%) of renal uranium vs control [3, 6]: 39%
Renal Conc. [3, 6]: 19 ± 2 ^c µg g^−1
Fecal U Excretion [3, 7]: 30 ± 19 µg/kg
Urine U Excretion ([3]; Day 1, 300 µmol kg^−1 s.c. daily x 4, first dose immediately post-U): 380 ± 55 µg/kg
% Administered Dose Excreted [3, 7]: 41.0%
Total U Excretion [3, 7]: 410 ± 56 µg/kg
Fecal U Excretion [3, 8]: 13 ± 9 µg/kg
Urine U Excretion [3, 8]: 43 ± 11 µg/kg
% Administered Dose Excreted [3, 8]: 5.6%
Total U Excretion [3, 8]: 56 ± 16 ^c µg kg^−1
Fecal U Excretion [3, 9]: 13 ± 5 µg/kg
Urine U Excretion [3, 9]: 29 ± 6 µg/kg
% Administered Dose Excreted [3, 9]: 4.2%
Total U Excretion [3, 9]: 42 ± 5 µg/kg
Fecal U Excretion [3, 10]: 9 ± 5 µg/kg
Urine U Excretion [3, 10]: 14 ± 3 µg/kg
% Administered Dose Excreted [3, 10]: 2.3%
Total U Excretion [3, 10]: 23 ± 3 µg/kg
administered dose of uranium excreted at the end of four days (urine + feces) ([3]; cumulative over 4 days, 300 µmol kg^−1 s.c. daily x 4): 53%
